Holding throughout (conditions): read-out: IZ
The subject of assay [1] is Botrytis fabae. In words: Antimicrobial activity Botrytis fabae at 0.15 mg/mL after 72 hrs by agar diffusion technique.
In assay [2] the test system is Klebsiella pneumoniae. In words: Antimicrobial activity Klebsiella pneumoniae at 0.15 mg/mL after 24 hrs by agar diffusion technique. The format is functional. In a few lines:
(§1)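 Agar diffusion on nutrient agar. Test solutions were 0.15 mg/mL in DMSO, and DMSO alone was the blank. Plates were seeded with the bacterial culture and incubated 24 h at 30 °C. The read-out was the diameter of the inhibition zone in mm.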
In general terms: In agar diffusion tests the substance spreads into inoculated agar from a disc or well.

The subject of assay [3] is Fusarium oxysporum. In words: Antimicrobial activity Fusarium oxysporum at 0.15 mg/mL after 72 hrs by agar diffusion technique.
The test system of assay [4] is Bacillus thuringiensis. Kind of assay: Antimicrobial activity Bacillus thuringiensis at 0.15 mg/mL after 24 hrs by agar diffusion technique. The format is functional. Summed up: as §1
In assay [5] the test system is Klebsiella pneumoniae. Kind of assay: Antimicrobial activity Klebsiella pneumoniae at 25 ug/mL after 24 hrs by agar diffusion technique. The format is functional.
Assay [6] concerns Fusarium oxysporum. Kind of assay: Antimicrobial activity Fusarium oxysporum at 25 ug/mL after 72 hrs by agar diffusion technique.
Assay [7] concerns Botrytis fabae. In words: Antimicrobial activity Botrytis fabae at 25 ug/mL after 72 hrs by agar diffusion technique.
Assay [8] relates to Bacillus thuringiensis. In words: Antimicrobial activity Bacillus thuringiensis at 25 ug/mL after 24 hrs by agar diffusion technique. The format is functional.

SMILES strings stand for the structures.

On to `Cc1cc(C)n(-c2c(C)n(C)n(-c3ccccc3)c2=O)c(=O)c1C#N`, for which the zone of inhibition at 150 µg/mL in the assay on Botrytis fabae [1] amounted to 12 mm; in the assay with Klebsiella pneumoniae [2], 13 mm; in the assay with Fusarium oxysporum [3], 12 mm; in the assay with Bacillus thuringiensis [4] it was 10 mm.

Take `Cc1cc(C)c2c(n1)[nH]n1c(=N)c(C(=O)Nc3c(C)n(C)n(-c4ccccc4)c3=O)nnc21`: the zone of inhibition at 150 µg/mL in the assay with Botrytis fabae [1] was determined as 13 mm; in the assay on Klebsiella pneumoniae [2], 14 mm; in the assay on Fusarium oxysporum [3], 14 mm; in the assay on Bacillus thuringiensis [4], 13 mm.

For the molecule `Cc1c(NC(=O)c2sc(=S)n(-c3ccccc3)c2N)c(=O)n(-c2ccccc2)n1C`, the zone of inhibition at 150 µg/mL in the assay on Botrytis fabae [1] stood at 13 mm; in the assay with Klebsiella pneumoniae [2], 12 mm; with Fusarium oxysporum [3], 13 mm; with Bacillus thuringiensis [4], 12 mm.

With `Cc1c(NC(=O)c2c(Nc3ccccc3)n[nH]c2N)c(=O)n(-c2ccccc2)n1C`, the zone of inhibition at 150 µg/mL in the assay with Botrytis fabae [1] turned out to be 16 mm; in the assay with Klebsiella pneumoniae [2], 12 mm; with Fusarium oxysporum [3], 12 mm; with Bacillus thuringiensis [4] it was 15 mm.

For `Cc1cc(C)n2nc(Nc3ccccc3)c(C(=O)Nc3c(C)n(C)n(-c4ccccc4)c3=O)c2n1`, the zone of inhibition at 150 µg/mL came to 24 mm in the assay with Botrytis fabae [1], 28 mm in the assay with Klebsiella pneumoniae [2], 25 mm in the assay on Fusarium oxysporum [3] and 21 mm in the assay with Bacillus thuringiensis [4].

Regarding `Cc1c(NC(=O)CC#N)c(=O)n(-c2ccccc2)n1C`, the zone of inhibition at 150 µg/mL amounted to 10 mm in the assay on Botrytis fabae [1], 13 mm in the assay with Klebsiella pneumoniae [2], 12 mm in the assay on Fusarium oxysporum [3] and 12 mm with Bacillus thuringiensis [4].

For `Cc1c(NC(=O)c2c(Nc3ccccc3)n[nH]c2/N=C\N(C)C)c(=O)n(-c2ccccc2)n1C`, the zone of inhibition at 150 µg/mL in the assay on Botrytis fabae [1] worked out at 25 mm; in the assay with Klebsiella pneumoniae [2] it was 24 mm; with Fusarium oxysporum [3], 21 mm; with Bacillus thuringiensis [4], 27 mm.

Regarding `Cc1cc(O)n2nc(Nc3ccccc3)c(C(=O)Nc3c(C)n(C)n(-c4ccccc4)c3=O)c2n1`, the zone of inhibition at 150 µg/mL with Botrytis fabae [1] is 27 mm; with Klebsiella pneumoniae [2], 24 mm; in the assay with Fusarium oxysporum [3], 25 mm; in the assay with Bacillus thuringiensis [4], 20 mm.

Consider `Cc1c(-n2nnc3[nH]nc(Nc4ccccc4)c3c2=O)c(=O)n(-c2ccccc2)n1C`, for which the zone of inhibition at 150 µg/mL in the assay with Botrytis fabae [1] was determined as 26 mm; in the assay with Klebsiella pneumoniae [2], 22 mm; with Fusarium oxysporum [3], 22 mm; with Bacillus thuringiensis [4], 22 mm.

Consider `Cc1cc(C)c2c(N/N=C(\C#N)C(=O)Nc3c(C)n(C)n(-c4ccccc4)c3=O)n[nH]c2n1`, for which the zone of inhibition at 150 µg/mL in the assay on Botrytis fabae [1] stood at 16 mm; in the assay with Klebsiella pneumoniae [2] it was 19 mm; in the assay on Fusarium oxysporum [3] it was 16 mm; in the assay on Bacillus thuringiensis [4], 16 mm.

`Cc1c(NC(=O)c2cc3ccccc3oc2=N)c(=O)n(-c2ccccc2)n1C`: the zone of inhibition at 150 µg/mL in the assay with Botrytis fabae [1] stood at 18 mm; in the assay on Klebsiella pneumoniae [2] it was 22 mm; in the assay on Fusarium oxysporum [3], 18 mm; in the assay with Bacillus thuringiensis [4], 24 mm.

For `Cc1c(-n2cnc3[nH]nc(Nc4ccccc4)c3c2=O)c(=O)n(-c2ccccc2)n1C`, the zone of inhibition at 150 µg/mL with Botrytis fabae [1] was 27 mm; in the assay on Klebsiella pneumoniae [2] it was 29 mm; with Fusarium oxysporum [3] it was 25 mm; in the assay with Bacillus thuringiensis [4] it was 28 mm.

Consider `CC1(C)S[C@@H]2[C@H](NC(=O)[C@H](N)c3ccccc3)C(=O)N2[C@H]1C(=O)O` [AMPICILLIN], for which the zone of inhibition at 25 µg/mL in the assay on Klebsiella pneumoniae [5] is 19 mm; in the assay on Fusarium oxysporum [6], 15 mm; in the assay with Botrytis fabae [7] it was 17 mm; in the assay with Bacillus thuringiensis [8], 18 mm.

In the case of `O=C(N[C@H](CO)[C@H](O)c1ccc([N+](=O)[O-])cc1)C(Cl)Cl` [CHLORAMPHENICOL], the zone of inhibition at 25 µg/mL in the assay on Klebsiella pneumoniae [5] was found to be 20 mm; in the assay with Fusarium oxysporum [6] it was 15 mm; in the assay on Botrytis fabae [7], 16 mm; in the assay on Bacillus thuringiensis [8], 23 mm.

On to `OC(Cn1cncn1)(Cn1cncn1)c1ccc(F)cc1F` [FLUCONAZOLE], for which the zone of inhibition at 25 µg/mL turned out to be 16 mm in the assay with Fusarium oxysporum [6] and 22 mm in the assay with Botrytis fabae [7].

The record behind these values is ChEMBL document CHEMBL1158180, “Synthesis and antimicrobial activity of some new heterocycles incorporating antipyrine moiety” (2008).
